Tests used:
ZR-75-1 = assay: Cytotoxicity against human Zr75-1 cells; format: functional, cell-based
Procedure, shortened: (§1)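 Sulforhodamine B (SRB) assay in human cancer cell lines: lung (A549, Hop62), breast (Zr-75-1), oral (DWD, KB, Gurav), prostate (PC3). IC50 in µM, mean of three determinations. Adriamycin as reference. Where IC50 was not reached within the concentrations tested, no value is given.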

[1] = Cytotoxicity against human DWD cells; format: functional, cell-based; procedure, shortened: as §1
KB = assay: Cytotoxicity against human KB cells; format: functional, cell-based; procedure, shortened: as §1
PC-3 = assay: Cytotoxicity against human PC3 cells; format: functional, cell-based; procedure, shortened: as §1
DNA [2] = assay: Binding affinity to calf thymus DNA at 20 uM after 36 hrs by thermal denaturation assay; format: nucleic-acid assay; details: Bos taurus
DNA [3] = assay: Binding affinity to calf thymus DNA at 20 uM after 18 hrs by thermal denaturation assay; format: nucleic-acid assay; details: Bos taurus
HOP-62 = assay: Cytotoxicity against human Hop62 cells; format: functional, cell-based; procedure, shortened: as §1
[4] = Cytotoxicity against human Gurav cells; format: functional, cell-based; procedure, shortened: as §1
A549 = assay: Cytotoxicity against human A549 cells; format: functional, cell-based; procedure, shortened: as §1

Structure (SMILES)	ΔTm (DNA [2])	ΔTm (DNA [3])	IC50 (ZR-75-1)	IC50 [1]	IC50 (KB)	IC50 (PC-3)	IC50 (HOP-62)	IC50 [4]	IC50 (A549)
COc1cccc2c1C(=O)c1c(O)c3c(c(O)c1C2=O)C[C@@](O)(C(=O)CO)C[C@@H]3O[C@H]1C[C@H](N)[C@H](O)[C@H](C)O1 [DOXORUBICIN]			2.32 µM	24.9 µM	0.17 µM	2.26 µM			
COc1cc2c(cc1O)N=C[C@@H]1CCCN1C2=O	0.7 °C	0.7 °C							
COc1cc2c(cc1OCCCCN1CCN(C3=NS(=O)(=O)c4ccccc4N3C(C)C)CC1)N=C[C@@H]1CCCN1C2=O	4.3 °C	4.2 °C	2.24 µM		26.1 µM		343 µM		

More lines, main results first:

ΔTm (DNA [2])	ΔTm (DNA [3])	Structure (SMILES)	IC50 (ZR-75-1)	IC50 [1]	IC50 (KB)	IC50 (PC-3)	IC50 (HOP-62)	IC50 [4]	IC50 (A549)
4.6 °C	4.4 °C	COc1cc2c(cc1OCCCCCN1CCN(C3=NS(=O)(=O)c4ccccc4N3c3ccccc3)CC1)N=C[C@@H]1CCCN1C2=O			2.3 µM	2.35 µM		356 µM	30.2 µM
6.7 °C	6.4 °C	COc1cc2c(cc1OCCCCCN1CCN(C3=NS(=O)(=O)c4ccccc4N3C(C)C)CC1)N=C[C@@H]1CCCN1C2=O	0.12 µM	27.7 µM	2.43 µM	27.8 µM	27.9 µM	26.5 µM	30.3 µM
4.1 °C	4.1 °C	COc1cc2c(cc1OCCCCN1CCN(C3=NS(=O)(=O)c4ccccc4N3c3ccccc3)CC1)N=C[C@@H]1CCCN1C2=O	0.15 µM		29.4 µM	357 µM	369 µM		
